The source of these data is ChEMBL document CHEMBL4266009, “One Step Beyond: Design of Substrates Spanning Primed Positions of Zika Virus NS2B-NS3 Protease” (ACS Med Chem Lett, 2018).

In assay [1] the test system is Zika virus. Put plainly: Substrate activity at recombinant ZIKV NS3 pro domain fused NS2B protease assessed as ratio of Kcat to Km in Tris-CHAPS-glycerol buffer at pH 7.4 after 30 mins. Put shortly:
(§1)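 Continuous fluorescence assay (Ex 320, Em 450 nm) in 10 mM Tris-HCl pH 7.4, 20% glycerol, 1 mM CHAPS at 37 °C; substrate (1.0×10-7 to 4×10^-5 M final) added to 1.64×10^-8 M NS2BLNNS3pro. Initial rates from linear portions, inner-filter corrected; KM and kcat from double-reciprocal Michaelis-Menten plots; triplicate, SD ≤20%.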

The subject of assay [2] is Zika virus. The experiment in a line: Substrate activity at recombinant ZIKV NS3 pro domain fused NS2B protease at pH 7.4 after 30 mins by fluorescence assay. Put shortly:
(§2)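 pH profile: NS2BLNNS3pro 1.64×10^-8 M with substrate 2.44×10^-5 M in citrate (pH 3.0), acetate (4.0, 5.0), MES (6.0), MOPS (7.0), Tris (7.4, 10.0) or HEPES (8.0); fluorescence increase followed at 37 °C over 30 min.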

Assay [3] has as its system Zika virus. Put plainly: Substrate activity at recombinant ZIKV NS3 pro domain fused NS2B protease assessed as Km in Tris-CHAPS-glycerol buffer at pH 7.4 after 30 mins. Put shortly: as §1
In assay [4] the test system is Zika virus. The experiment in a line: Substrate activity at recombinant ZIKV NS3 pro domain fused NS2B protease at pH 7.4.
Assay [5] in a line: Selectivity ratio of substrate activity at recombinant ZIKV NS3 pro domain fused NS2B protease to substrate activity at West Nile virus protease.
In assay [6] the test system is Zika virus. Put plainly: Substrate activity at recombinant ZIKV NS3 pro domain fused NS2B protease at pH 8 to 10 after 30 mins by fluorescence assay. The gist of the method:
as §2

Assay [7] deals with Zika virus. Put plainly: Substrate activity at recombinant ZIKV NS3 pro domain fused NS2B protease at pH 3 to 6 after 30 mins by fluorescence assay. Put shortly:
as §2

Assay [8] relates to Zika virus. The experiment in a line: Substrate activity at 6.86x10'-6M of recombinant ZIKV NS3 pro domain fused NS2B protease. The settings on record: in the assay text read “6.86x10'-10M” for “6.86x10'-6M”. The gist of the method:
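Limit of detection: decreasing amounts of recombinant NS2BLNNS3pro titrated against substrate at 2.44 × 10^-5 M in PBS pH 7.4, 37 °C, 30 min; fluorescence read at 450 nm (Ex 320 nm); detection limit from fluorescence increase versus enzyme concentration; triplicate.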

Assay [9] has as its system Zika virus. Put plainly: Substrate activity at recombinant ZIKV NS3 pro domain fused NS2B protease assessed as Km in PBS at pH 7.4 after 30 mins. Put shortly:
(§3)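 Kinetic constants determined in PBS pH 7.4 with the recombinant NS2BLNNS3pro; cleavage followed by ABZ fluorescence (Ex 320, Em 450 nm) at 37 °C; initial rates fitted and KM, kcat obtained from double-reciprocal Michaelis-Menten plots.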

For assay [10], the system named is Zika virus. Put plainly: Substrate activity at recombinant ZIKV NS3 pro domain fused NS2B protease assessed as Kcat in PBS at pH 7.4 after 30 mins. Put shortly: as §3
Assay [11] has as its system Zika virus. The experiment in a line: Substrate activity at recombinant ZIKV NS3 pro domain fused NS2B protease assessed as ratio of Kcat to Km in PBS at pH 7.4 after 30 mins. Put shortly:
as §3

For assay [12], the system named is Zika virus. The experiment in a line: Substrate activity at recombinant ZIKV NS3 pro domain fused NS2B protease assessed as Kcat in Tris-CHAPS-glycerol buffer at pH 7.4 after 30 mins. The gist of the method: as §1
Assay [13] relates to Zika virus. Put plainly: Substrate activity at recombinant ZIKV NS3 pro domain fused NS2B protease by HPLC method.

Calls of active or inactive are those of the source. The calls are words filed in the database; no cut-off is given here. Non-standard residues stand in square brackets, D forms with d. Residues, ends and D or L forms follow the SMILES beside them. Tyr(3-NO2) = N[C@@H](Cc1ccc(O)c([N+](=O)[O-])c1)C(=O)O; 2Abz = Nc1ccccc1C(=O)O

Regarding `CC(=O)N[C@H](CCCNC(=N)N)C(=O)N[C@@H](CCCCN)C(=O)N[C@@H](CCCN)C(=O)N[C@@H](CCCNC(=N)N)C(=O)Nc1ccc2c(CC(N)=O)cc(=O)oc2c1`, in the assay with Zika virus [1], the kcat/Km is 1.1 ×10⁶ /M/s.

Take `CC(C)[C@H](NC(=O)c1ccccc1N)C(=O)N[C@@H](CCCCN)C(=O)N[C@@H](CCCCN)C(=O)N[C@@H](CCCNC(=N)N)C(=O)N[C@@H](C)C(=O)N[C@@H](C)C(=O)N[C@@H](CC(=O)O)C(=O)N[C@@H](Cc1ccc(O)c([N+](=O)[O-])c1)C(N)=O` (H-[2Abz]VKKRAAD[Tyr(3-NO2)]-NH2): the result in the assay with Zika virus [2] was Active.

Turning to `CC(C)[C@H](NC(=O)c1ccccc1N)C(=O)N[C@@H](CCCCN)C(=O)N[C@@H](CCCCN)C(=O)N[C@@H](CCCNC(=N)N)C(=O)N[C@@H](C)C(=O)N[C@@H](C)C(=O)N[C@@H](CCC(=O)O)C(=O)N[C@@H](Cc1ccc(O)c([N+](=O)[O-])c1)C(N)=O` (H-[2Abz]VKKRAAE[Tyr(3-NO2)]-NH2), the outcome in the assay on Zika virus [2] was Active.

`CC(C)[C@H](NC(=O)c1ccccc1N)C(=O)N[C@@H](CCCCN)C(=O)N[C@@H](CCCCN)C(=O)N[C@@H](CCCNC(=N)N)C(=O)N[C@@H](C)C(=O)N[C@@H](C)C(=O)N[C@@H](Cc1c[nH]c2ccccc12)C(=O)N[C@@H](Cc1ccc(O)c([N+](=O)[O-])c1)C(N)=O` (H-[2Abz]VKKRAAW[Tyr(3-NO2)]-NH2): the Km (as a rule, the concentration of substrate that gives half-maximal velocity) was determined as 1.23 µM in the assay with Zika virus [3] and 6.97 µM in the assay with Zika virus [9]. For the same compound, the result with Zika virus [4], with Zika virus [6], with Zika virus [8], in the assay with Zika virus [2] and in the assay on Zika virus [13] was Active. The Ratio in assay [5] came out at 200. Also, the result with Zika virus [7] was inactive. In addition, the kcat – broadly, the maximal rate divided by the concentration of active sites – came out at 16.3 s⁻¹ with Zika virus [10] and 151 s⁻¹ in the assay with Zika virus [12]. Moreover, the kcat/Km in the assay with Zika virus [11] is 2.32 ×10⁶ /M/s; in the assay with Zika virus [1], 1.26 ×10⁸ /M/s.
